ChEMBL document CHEMBL2177085 (J Med Chem, 2012)

Tests used:
[1] = tested on: MKN-45; assay: Induction of apoptosis in human MKN45 assessed as accumulation at subG1 phase at 5 uM incubated for 7 days by flow cytometry (reference value: 10.9 +/- 3.2%); format: functional
[2] = tested on: MKN-45; assay: Cytotoxic activity against human MKN45 cells assessed as cell viability at 0.5 uM incubated for 5 days by MTT assay; format: functional; details: MKN-45, 120 h, read-out: Activity
In short: (§1)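 MTT viability: exponentially growing cells, 10 000 viable cells/well in RPMI plated overnight, then exposed to test compounds for 3 days (HT-29, Molm-14) or 5 days (Mkn-45) at 37 °C, 5% CO2. MTT added for 4 h, then SDS/HCl solubilization overnight and absorbance read at 562 nm. Viability is expressed relative to untreated cells (100%). Triplicate.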

[3] = tested on: MKN-45; assay: Cytotoxic activity against human MKN45 cells assessed as cell viability at 10 uM incubated for 5 days by MTT assay; format: functional; details: MKN-45, 120 h, read-out: Activity; in short: as §1
[4] = Inhibition of angiogenesis in chick embryo model assessed as reduction in vessel growth at 26 nM incubated for 24 hrs; format: functional, Gallus gallus
In short: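 White leghorn eggs incubated at 37.5 °C, 62% humidity. At 70 h, albumen removed and shell windowed. From 75 h, 15 agarose pellets (from a 26 mM DMSO stock in 2% agarose; final concentration 26 nM) placed on the area vasculosa.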

[5] = tested on: MKN-45; assay: Cytotoxic activity against human MKN45 cells assessed as cell viability at 20 uM incubated for 5 days by MTT assay; format: functional; details: MKN-45, 120 h, read-out: Activity; in short: as §1
[6] = tested on: HT-29; assay: Cytotoxic activity against human HT-29 cells assessed as cell viability at 2.6 uM incubated for 3 days by MTT assay; format: functional; details: HT-29, 72 h, read-out: Activity; in short: as §1
[7] = tested on: HUVEC; assay: Induction of apoptosis in human HUVEC assessed as accumulation at subG1 phase at 2.6 uM incubated for 4 days by flow cytometry (reference value: 15.4 +/- 1.5%); format: functional
[8] = tested on: HT-29; assay: Cytotoxic activity against human HT-29 cells assessed as cell viability at 52 uM incubated for 3 days by MTT assay; format: functional; details: HT-29, 72 h, read-out: Activity; in short: as §1
[9] = tested on: HUVEC; assay: Induction of apoptosis in human HUVEC assessed as accumulation at subG1 phase at 0.79 uM incubated for 4 days by flow cytometry (reference value: 15.4 +/- 1.5%); format: functional
[10] = tested on: MKN-45; assay: Cytotoxic activity against human MKN45 cells assessed as cell viability at 1 uM incubated for 5 days by MTT assay; format: functional; details: MKN-45, 120 h, read-out: Activity; in short: as §1
[11] = tested on: MKN-45; assay: Induction of apoptosis in human MKN45 assessed as accumulation at subG1 phase at 10 uM incubated for 7 days by flow cytometry (reference value: 10.9 +/- 3.2%); format: functional
[12] = tested on: MKN-45; assay: Cytotoxic activity against human MKN45 cells assessed as cell viability at 50 uM incubated for 5 days by MTT assay; format: functional; details: MKN-45, 120 h, read-out: Activity; in short: as §1
[13] = target: Vascular endothelial growth factor receptor 2 (Homo sapiens, UniProt P35968); assay: Inhibition of VEGFR2
In short: (§2)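 IC50 determined by a commercial kinase profiling service (Millipore IC50 Profiler); duplicate testing.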

[14] = tested on: HT-29; assay: Cytotoxic activity against human HT-29 cells assessed as cell viability at 7.9 uM incubated for 3 days by MTT assay; format: functional; details: HT-29, 72 h, read-out: Activity
In short: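 HT-29 cells in exponential growth were seeded at 10 000 viable cells per well in RPMI and left overnight. They were then exposed to compound for 3 days at 37 °C under 5% CO₂. MTT was added for 4 h, followed by overnight solubilisation in 10% SDS/0.01 M HCl and absorbance at 562 nm. Viability is expressed as % of untreated cells (100%), in triplicate.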

[15] = tested on: MKN-45; assay: Cytotoxic activity against human MKN45 cells assessed as cell viability at 5 uM incubated for 5 days by MTT assay; format: functional; details: MKN-45, 120 h, read-out: Activity; in short: as §1
[16] = tested on: MKN-45; assay: Induction of apoptosis in human MKN45 assessed as accumulation at subG1 phase at 20 uM incubated for 7 days by flow cytometry (reference value: 10.9 +/- 3.2%); format: functional
[17] = tested on: MKN-45; assay: Induction of apoptosis in human MKN45 assessed as accumulation at subG1 phase at 15 uM incubated for 7 days by flow cytometry (reference value: 10.9 +/- 3.2%); format: functional
[18] = target: Glycogen synthase kinase-3 beta (Homo sapiens, UniProt P49841); assay: Inhibition of GSK3beta; in short: as §2
[19] = tested on: HT-29; assay: Cytotoxic activity against human HT-29 cells assessed as cell viability at 26 uM incubated for 3 days by MTT assay; format: functional; details: HT-29, 72 h, read-out: Activity; in short: as §1
[20] = tested on: MKN-45; assay: Induction of apoptosis in human MKN45 assessed as accumulation at subG1 phase at 1 uM incubated for 7 days by flow cytometry (reference value: 10.9 +/- 3.2%); format: functional
[21] = target: T1, Receptor-type tyrosine-protein kinase FLT3 (Homo sapiens, UniProt P36888); assay: Inhibition of FLT3
T1 sequence (P36888 whole entry): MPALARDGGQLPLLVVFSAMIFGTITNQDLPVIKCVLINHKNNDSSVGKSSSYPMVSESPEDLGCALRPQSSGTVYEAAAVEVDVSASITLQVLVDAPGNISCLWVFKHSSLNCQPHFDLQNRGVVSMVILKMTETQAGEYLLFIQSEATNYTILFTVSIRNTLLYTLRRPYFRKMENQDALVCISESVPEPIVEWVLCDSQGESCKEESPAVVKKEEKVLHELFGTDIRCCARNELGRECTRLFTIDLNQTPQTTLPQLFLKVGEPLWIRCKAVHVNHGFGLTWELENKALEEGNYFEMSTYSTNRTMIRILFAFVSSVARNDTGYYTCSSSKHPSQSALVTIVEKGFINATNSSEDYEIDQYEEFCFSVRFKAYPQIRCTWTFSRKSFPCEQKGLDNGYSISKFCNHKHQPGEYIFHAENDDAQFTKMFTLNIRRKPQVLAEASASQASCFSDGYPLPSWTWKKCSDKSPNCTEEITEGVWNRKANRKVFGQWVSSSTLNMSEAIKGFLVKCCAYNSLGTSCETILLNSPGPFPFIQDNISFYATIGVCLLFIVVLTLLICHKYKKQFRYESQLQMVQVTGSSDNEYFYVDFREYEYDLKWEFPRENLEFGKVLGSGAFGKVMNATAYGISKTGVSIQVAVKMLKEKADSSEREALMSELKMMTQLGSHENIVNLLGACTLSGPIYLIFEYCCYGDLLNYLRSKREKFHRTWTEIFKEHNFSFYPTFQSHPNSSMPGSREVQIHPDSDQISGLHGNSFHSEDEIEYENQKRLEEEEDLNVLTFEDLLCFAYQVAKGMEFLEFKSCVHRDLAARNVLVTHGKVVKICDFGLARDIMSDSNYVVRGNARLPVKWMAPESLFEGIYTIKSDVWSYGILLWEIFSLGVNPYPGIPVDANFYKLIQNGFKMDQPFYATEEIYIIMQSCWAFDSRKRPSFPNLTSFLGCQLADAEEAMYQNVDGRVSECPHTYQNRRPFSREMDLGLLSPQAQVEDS
In short: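 Run as an outsourced kinase profiling service (Millipore IC50 Profiler), with the protocol referred to the provider. Gives IC50 values and residual activity at 10 μM test compound. Compounds tested in duplicate.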

Vascular endothelial growth factor receptor 2, sequence (P35968 whole entry): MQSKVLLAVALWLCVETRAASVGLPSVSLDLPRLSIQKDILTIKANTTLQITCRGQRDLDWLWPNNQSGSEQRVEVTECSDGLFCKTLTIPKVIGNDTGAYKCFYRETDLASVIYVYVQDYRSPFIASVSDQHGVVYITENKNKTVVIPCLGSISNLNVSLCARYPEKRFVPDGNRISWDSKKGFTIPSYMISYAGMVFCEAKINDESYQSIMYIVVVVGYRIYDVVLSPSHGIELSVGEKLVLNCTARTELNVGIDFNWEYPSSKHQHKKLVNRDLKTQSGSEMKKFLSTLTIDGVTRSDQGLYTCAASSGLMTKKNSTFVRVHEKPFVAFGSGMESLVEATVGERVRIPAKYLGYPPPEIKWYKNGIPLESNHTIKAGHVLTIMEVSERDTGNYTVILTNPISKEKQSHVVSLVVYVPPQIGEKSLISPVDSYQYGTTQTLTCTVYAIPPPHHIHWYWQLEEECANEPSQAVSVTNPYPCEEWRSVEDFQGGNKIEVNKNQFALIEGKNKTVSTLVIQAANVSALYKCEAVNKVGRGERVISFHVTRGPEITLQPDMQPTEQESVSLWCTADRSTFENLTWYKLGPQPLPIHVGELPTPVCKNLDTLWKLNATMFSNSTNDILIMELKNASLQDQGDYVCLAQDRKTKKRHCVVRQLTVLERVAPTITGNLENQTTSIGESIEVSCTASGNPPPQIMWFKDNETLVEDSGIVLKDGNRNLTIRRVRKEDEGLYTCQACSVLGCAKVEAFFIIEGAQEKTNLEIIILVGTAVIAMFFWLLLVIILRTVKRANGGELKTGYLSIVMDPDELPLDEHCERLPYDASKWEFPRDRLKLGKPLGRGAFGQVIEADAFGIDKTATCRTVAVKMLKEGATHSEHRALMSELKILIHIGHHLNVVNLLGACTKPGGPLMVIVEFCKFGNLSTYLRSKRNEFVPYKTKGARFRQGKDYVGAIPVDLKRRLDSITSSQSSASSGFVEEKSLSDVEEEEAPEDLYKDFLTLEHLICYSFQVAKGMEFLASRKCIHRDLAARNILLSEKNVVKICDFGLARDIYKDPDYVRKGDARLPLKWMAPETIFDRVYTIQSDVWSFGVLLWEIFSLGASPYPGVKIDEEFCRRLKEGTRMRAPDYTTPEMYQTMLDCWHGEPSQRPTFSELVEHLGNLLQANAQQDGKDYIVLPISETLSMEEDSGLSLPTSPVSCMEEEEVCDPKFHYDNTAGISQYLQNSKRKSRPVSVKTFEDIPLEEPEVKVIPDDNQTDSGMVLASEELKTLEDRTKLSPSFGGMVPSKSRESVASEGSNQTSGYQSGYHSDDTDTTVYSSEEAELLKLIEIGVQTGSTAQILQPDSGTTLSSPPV
Glycogen synthase kinase-3 beta, sequence (P49841 whole entry): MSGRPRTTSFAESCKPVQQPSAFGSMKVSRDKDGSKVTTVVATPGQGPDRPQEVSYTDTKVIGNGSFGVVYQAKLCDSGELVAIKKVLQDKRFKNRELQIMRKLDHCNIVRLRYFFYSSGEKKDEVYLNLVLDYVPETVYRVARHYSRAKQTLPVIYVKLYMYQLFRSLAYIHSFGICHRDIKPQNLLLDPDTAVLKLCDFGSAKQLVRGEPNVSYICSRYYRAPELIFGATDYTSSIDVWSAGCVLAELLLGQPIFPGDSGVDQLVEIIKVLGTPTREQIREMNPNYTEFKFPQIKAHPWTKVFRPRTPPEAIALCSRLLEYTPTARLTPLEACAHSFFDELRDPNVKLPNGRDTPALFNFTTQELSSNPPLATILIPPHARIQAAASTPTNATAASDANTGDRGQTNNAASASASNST

COc1cc(C2=C(c3c[nH]c4ccncc34)C(=O)NC2=O)cc(OC)c1OC
Activity [1]: 15.7%
viability at 0.5 µM [2]: 99.1%
viability at 10 µM [3]: 98.6%
inhibition (INH) [4]: 40%
viability at 20 µM [5]: 89.4%
viability at 2.6 µM [6]: 90.8%
Activity [7]: 46.3%
viability at 52 µM [8]: 47.4%
Activity [9]: 31.3%
viability at 1 µM [10]: 100%
Activity [11]: 21.5%
viability at 50 µM [12]: 82.5%
IC50 [13]: 0.59 µM
viability at 7.9 µM [14]: 61.5%
viability at 5 µM [15]: 99%
Activity [16]: 31.6%
Activity [17]: 25.7%
IC50 [18]: 0.04 µM
viability at 26 µM [19]: 56.5%
Activity [20]: 8.8%
IC50 [21]: ≥ 3 µM
